Data published in ChEMBL document CHEMBL1146016, “Synthesis and structure-activity relationships of 3,4-diaminocyclobut-3-ene-1,2-dione CXCR2 antagonists” (Bioorg Med Chem Lett, 2006).

Columns and labels:
[1] = target: T1, C-X-C chemokine receptor type 2 (Homo sapiens, UniProt P25025); assay: Displacement of [125I]IL8 from human CXCR2 expressed in CHO cells; format: cell-based
T1 sequence (P25025 whole entry): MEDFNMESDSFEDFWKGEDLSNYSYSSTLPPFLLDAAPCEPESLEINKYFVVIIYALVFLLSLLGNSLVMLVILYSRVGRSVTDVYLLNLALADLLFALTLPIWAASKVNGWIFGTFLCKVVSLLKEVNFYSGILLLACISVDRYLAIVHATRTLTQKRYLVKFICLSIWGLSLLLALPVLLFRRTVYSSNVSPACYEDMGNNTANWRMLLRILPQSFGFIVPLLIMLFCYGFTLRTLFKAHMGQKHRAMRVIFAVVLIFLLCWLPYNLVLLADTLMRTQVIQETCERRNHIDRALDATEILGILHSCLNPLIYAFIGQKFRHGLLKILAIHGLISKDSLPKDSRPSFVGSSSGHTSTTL

[2] = Metabolic stability in rat liver microsome after 30 min at 37 degreeC; format: ADME; settings: liver microsomes, read-out: Stability
How it was run: (§1)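 Liver microsomes (human or rat) incubated with compound at 1 µM final for 30 min at 37 °C in 100 mM potassium phosphate pH 7.4 with 1 mM β-NADPH; reported as percent parent remaining; means ± SD of two or more measurements.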

[3] = Permeability across Caco-2 cell membrane; format: ADME, cell-based; settings: human
How it was run: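 Caco-2 monolayers in a commercial HTS Caco-2 system run per kit instructions; apicalto-basolateral apparent permeability (nm/s), binned as low or high predicted absorption; means ± SD of two or more measurements.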

[4] = Metabolic stability in human liver microsome after 30 min at 37 degreeC; format: ADME; settings: liver microsomes, read-out: Stability; how it was run: as §1

| Structure (SMILES) | IC50 [1] | also measured |
| --- | --- | --- |
| O=c1c(O)c(Nc2ccccc2)/c1=N/c1ccccc1O | 476 nM | – |
| O=C(O)c1ccc(/N=c2\c(O)c(O)\c2=N/c2ccccc2)c(O)c1 | 3100 nM | – |
| N#Cc1ccc(Nc2c(O)c(=O)/c2=N\c2ccccc2)c(O)c1 | 3 nM | – |
| CN(C)C(=O)c1cccc(/N=c2\c(O)c(O)\c2=N/C2CCOCC2)c1O | 171 nM | – |
| CC(C)/N=c1\c(O)c(O)\c1=N/c1cccc(C(=O)N(C)C)c1O | 10 nM | – |
| CN(C)C(=O)c1cccc(/N=c2\c(O)c(O)\c2=N/[C@@H]2CCc3ccccc32)c1O | 548 nM | – |
| CN(C)C(=O)c1cccc(/N=c2/c(N(C)c3ccccc3)c(O)c2=O)c1O | 7200 nM | – |
| N#Cc1ccc(O)c(Nc2c(O)c(=O)/c2=N\c2ccccc2)c1 | 74 nM | – |
| CN(C)C(=O)c1cccc(/N=c2\c(O)c(O)\c2=N/C(C)(C)C)c1O | 14 nM | – |
| CCC(CC)/N=c1\c(O)c(O)\c1=N/c1cccc(C(=O)N(C)C)c1O | – | remaining at 0.5 h [2]: 75%; Papp [3]: 12 ×10⁻⁶ cm/s; remaining at 0.5 h [4]: 82% |
| NC(=O)c1cccc(/N=c2\c(O)c(O)\c2=N/c2ccccc2)c1O | 34 nM | – |
| CN(C)C(=O)c1cccc(/N=c2\c(O)c(O)\c2=N/C2CCCCC2)c1O | 10 nM | – |
| CN(C)C(=O)c1cccc(/N=c2\c(O)c(O)\c2=N/C2CCCC2)c1O | 8 nM | remaining at 0.5 h [2]: 56%; Papp [3]: 10.1 ×10⁻⁶ cm/s; remaining at 0.5 h [4]: 72% |
| CCNC(=O)c1cccc(/N=c2\c(O)c(O)\c2=N/c2ccccc2)c1O | 65 nM | – |
| CN(C)C(=O)c1cccc(/N=c2\c(O)c(O)\c2=N/CCc2ccccc2)c1O | 926 nM | – |
| O=c1c(O)c(Nc2cc([N+](=O)[O-])ccc2O)/c1=N/c1ccccc1 | 56 nM | – |
| CN(C)C(=O)c1cccc(/N=c2\c(O)c(O)\c2=N/c2ccccc2)c1O | 2 nM | remaining at 0.5 h [2]: 67%; Papp [3]: 2.4 ×10⁻⁶ cm/s; remaining at 0.5 h [4]: 64% |
| COC(=O)c1cccc(/N=c2\c(O)c(O)\c2=N/c2ccccc2)c1O | 53 nM | – |
| CN(C)C(=O)c1cccc(/N=c2\c(O)c(O)\c2=N/Cc2ccco2)c1O | 41 nM | – |
| CN(c1ccccc1O)c1c(Nc2ccccc2)c(=O)c1=O | 28600 nM | – |
| O=C(NCc1ccccc1)c1cccc(Nc2c(O)c(=O)/c2=N\c2ccccc2)c1O | 139 nM | – |
| CNC(=O)c1cccc(/N=c2\c(O)c(O)\c2=N/c2ccccc2)c1O | 22 nM | – |
| O=c1c(O)c(Nc2ccc([N+](=O)[O-])cc2O)/c1=N/c1ccccc1 | 36 nM | – |
| O=c1c(O)c(Nc2ccc([N+](=O)[O-])cc2)/c1=N/c1ccccc1 | 8600 nM | – |
| CN(C)C(=O)c1cc(Cl)cc(/N=c2\c(O)c(O)\c2=N/c2ccccc2)c1O | 2 nM | – |
| O=C(O)c1cccc(/N=c2\c(O)c(O)\c2=N/c2ccccc2)c1O | 1000 nM | – |
